≈ marks a conversion by molar mass, not a printed value.
What was measured:
Type in all cases: functional
Clostridioides difficile [1] = test: Antimicrobial activity against Clostridium difficile 630c selected after 2 ug/ml of moxifloxacin by Etest method
Method in brief: (§1)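 Stable in vitro-selected mutant tested for gatifloxacin susceptibility by Etest, per the manufacturer's instructions, with an 8 μg/ml breakpoint. For selection, the parent was grown in antibiotic-free brain heart infusion (BHI) for 24 h at 35°C under anaerobic conditions. […] Later steps used double the MIC. Stability was confirmed by three subcultures.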

Clostridioides difficile [2] = test: Antimicrobial activity against Clostridium difficile 630d selected after 4 ug/ml of moxifloxacin by Etest method; method in brief: as §1
Clostridioides difficile [3] = test: Antimicrobial activity against Clostridium difficile BI2a harboring GyrB Arg447Lys mutant gene selected after 2 ug/ml of moxifloxacin by Etest method; method in brief: as §1
Clostridioides difficile [4] = test: Antimicrobial activity against Clostridium difficile BI2c harboring GyrB Arg447Lys mutant gene selected after 2 ug/ml of moxifloxacin by Etest method; method in brief: as §1
Clostridioides difficile [5] = test: Antimicrobial activity against Clostridium difficile C253A selected after 4 ug/ml of levofloxacin by Etest method; method in brief: as §1
Clostridioides difficile [6] = test: Antimicrobial activity against Clostridium difficile C253E selected after 8 ug/ml of levofloxacin by Etest method
Clostridioides difficile [7] = test: Antimicrobial activity against Clostridium difficile C253F selected after 8 ug/ml of levofloxacin by Etest method
Clostridioides difficile [8] = test: Antimicrobial activity against Clostridium difficile CD5F harboring GyrB Ser416Ala mutant gene selected after 8 ug/ml of levofloxacin by Etest method
Clostridioides difficile [9] = test: Antimicrobial activity against Clostridium difficile A422A selected after 4 ug/ml of levofloxacin by Etest method; method in brief: as §1
Clostridioides difficile [10] = test: Antimicrobial activity against Clostridium difficile A422D harboring GyrB Leu451Phe mutant gene selected after 8 ug/ml of levofloxacin by Etest method; method in brief: as §1
Clostridioides difficile [11] = test: Antimicrobial activity against Clostridium difficile A422E harboring GyrB Leu451Phe mutant gene selected after 8 ug/ml of levofloxacin by Etest method; method in brief: as §1
Clostridioides difficile [12] = test: Antimicrobial activity against Clostridium difficile A422H harboring GyrA Thr82Ile and GyrB Leu451Phe mutant genes selected after 8 ug/ml of levofloxacin by Etest method; method in brief: as §1
Clostridioides difficile [13] = test: Antimicrobial activity against Clostridium difficile 630A selected after 4 ug/ml of levofloxacin by Etest method; method in brief: as §1
Clostridioides difficile [14] = test: Antimicrobial activity against Clostridium difficile 630C selected after 4 ug/ml of levofloxacin by Etest method; method in brief: as §1
Clostridioides difficile [15] = test: Antimicrobial activity against Clostridium difficile BI2C selected after 4 ug/ml of levofloxacin by Etest method; method in brief: as §1
Clostridioides difficile [16] = test: Antimicrobial activity against Clostridium difficile BI2E harboring GyrB Glu466Lys mutant gene selected after 8 ug/ml of levofloxacin by Etest method; method in brief: as §1
Clostridioides difficile [17] = test: Antimicrobial activity against Clostridium difficile 630 expressing tcdA and tcdB gene by Etest method
Method in brief: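 Parent clinical or nontoxigenic isolate tested for gatifloxacin susceptibility by Etest, run per the manufacturer's instructions; a fluoroquinolone breakpoint of 8 μg/ml was applied.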

Clostridioides difficile [18] = test: Antimicrobial activity against Clostridium difficile C253f selected after 4 ug/ml of moxifloxacin by Etest method
Clostridioides difficile [19] = test: Antimicrobial activity against Clostridium difficile CD5a harboring GyrB Ser416Ala mutant gene selected after 2 ug/ml of moxifloxacin by Etest method
Clostridioides difficile [20] = test: Antimicrobial activity against Clostridium difficile CD5f harboring GyrB Ser416Ala mutant gene selected after 4 ug/ml of moxifloxacin by Etest method
Clostridioides difficile [21] = test: Antimicrobial activity against Clostridium difficile CD5h harboring GyrA Ala118Ser, Thr82Ala and GyrB Ser416Ala mutant gene selected after 8 ug/ml of moxifloxacin by Etest method
Clostridioides difficile [22] = test: Antimicrobial activity against Clostridium difficile A422b selected after 2 ug/ml of moxifloxacin by Etest method; method in brief: as §1
Clostridioides difficile [23] = test: Antimicrobial activity against Clostridium difficile A422c selected after 2 ug/ml of moxifloxacin by Etest method; method in brief: as §1
Clostridioides difficile [24] = test: Antimicrobial activity against Clostridium difficile A422h harboring GyrA Asp81Asn mutant gene selected after 8 ug/ml of moxifloxacin by agar dilution method
Clostridioides difficile [25] = test: Antimicrobial activity against Clostridium difficile 630c selected after 2 ug/ml of moxifloxacin by agar dilution method
Clostridioides difficile [26] = test: Antimicrobial activity against Clostridium difficile 630f selected after 4 ug/ml of moxifloxacin by agar dilution method
Clostridioides difficile [27] = test: Antimicrobial activity against Clostridium difficile BI2c harboring GyrB Arg447Lys mutant gene selected after 2 ug/ml of moxifloxacin by agar dilution method
Clostridioides difficile [28] = test: Antimicrobial activity against Clostridium difficile C253A selected after 4 ug/ml of levofloxacin by agar dilution method
Clostridioides difficile [29] = test: Antimicrobial activity against Clostridium difficile A422B selected after 4 ug/ml of levofloxacin by agar dilution method
Clostridioides difficile [30] = test: Antimicrobial activity against Clostridium difficile A422C selected after 4 ug/ml of levofloxacin by agar dilution method
Clostridioides difficile [31] = test: Antimicrobial activity against Clostridium difficile A422H harboring GyrA Thr82Ile and GyrB Leu451Phe mutant genes selected after 8 ug/ml of levofloxacin by agar dilution method
Clostridioides difficile [32] = test: Antimicrobial activity against Clostridium difficile 630A selected after 4 ug/ml of levofloxacin by agar dilution method
Clostridioides difficile [33] = test: Antimicrobial activity against Clostridium difficile BI2A selected after 4 ug/ml of levofloxacin by agar dilution method
Clostridioides difficile [34] = test: Antimicrobial activity against Clostridium difficile BI2B selected after 4 ug/ml of levofloxacin by agar dilution method
Clostridioides difficile [35] = test: Antimicrobial activity against Clostridium difficile BI2D harboring GyrB Glu466Lys mutant gene selected after 8 ug/ml of levofloxacin by agar dilution method
Clostridioides difficile [36] = test: Antimicrobial activity against Clostridium difficile BI2E harboring GyrB Glu466Lys mutant gene selected after 8 ug/ml of levofloxacin by agar dilution method
Clostridioides difficile [37] = test: Antimicrobial activity against Clostridium difficile CD5b harboring GyrB Ser416Ala mutant gene selected after 2 ug/ml of moxifloxacin by agar dilution method
Clostridioides difficile [38] = test: Antimicrobial activity against Clostridium difficile CD5d harboring GyrB Ser416Ala mutant gene selected after 4 ug/ml of moxifloxacin by agar dilution method
Clostridioides difficile [39] = test: Antimicrobial activity against Clostridium difficile CD5h harboring GyrA Ala92Glu and GyrB Ser416Ala mutant genes selected after 8 ug/ml of moxifloxacin by agar dilution method
Clostridioides difficile [40] = test: Antimicrobial activity against Clostridium difficile CD5h harboring GyrA Ala118Ser, Thr82Ala and GyrB Ser416Ala mutant genes selected after 8 ug/ml of moxifloxacin by agar dilution method
Clostridioides difficile [41] = test: Antimicrobial activity against Clostridium difficile CD5i harboring GyrA Ala118Ser, Thr82Ala and GyrB Ser416Ala mutant genes selected after 8 ug/ml of moxifloxacin by agar dilution method
Clostridioides difficile [42] = test: Antimicrobial activity against Clostridium difficile A422d selected after 4 ug/ml of moxifloxacin by agar dilution method

COc1c(N2CCNC(C)C2)c(F)cc2c(=O)c(C(=O)O)cn(C3CC3)c12 (configuration not stated) [GATIFLOXACIN] was tested, and the MIC (Clostridioides difficile [1]) was 0.75 µg/mL, the MIC (Clostridioides difficile [2]) was 2 µg/mL and the MIC (Clostridioides difficile [3]) was 1.5 µg/mL. The MIC (Clostridioides difficile [4]) was 1.5 µg/mL, the MIC (Clostridioides difficile [5]) was 0.5 µg/mL and the MIC (Clostridioides difficile [6]) was 1 µg/mL. It also gave an MIC (Clostridioides difficile [7]) of 1 µg/mL, an MIC (Clostridioides difficile [8]) of 2 µg/mL and an MIC (Clostridioides difficile [9]) of 1 µg/mL. The MIC (Clostridioides difficile [10]) was 2 µg/mL, the MIC (Clostridioides difficile [11]) was 2 µg/mL and the MIC (Clostridioides difficile [12]) was no less than 32 µg/mL. For the same compound, the MIC (Clostridioides difficile [13]) was 0.75 µg/mL, the MIC (Clostridioides difficile [14]) was 0.75 µg/mL and the MIC (Clostridioides difficile [15]) was 2 µg/mL. For the same compound, the MIC (Clostridioides difficile [16]) was no less than 32 µg/mL, the MIC (Clostridioides difficile [17]) was 0.75 µg/mL (≈ 2 µM) and the MIC (Clostridioides difficile [18]) was 1 µg/mL. It also gave an MIC (Clostridioides difficile [19]) of 0.75 µg/mL, an MIC (Clostridioides difficile [20]) of 0.75 µg/mL and an MIC (Clostridioides difficile [21]) of 16 µg/mL. It also gave an MIC (Clostridioides difficile [22]) of 1.5 µg/mL and an MIC (Clostridioides difficile [23]) of 1.5 µg/mL.

C[C@H]1COc2c(N3CCN(C)CC3)c(F)cc3c(=O)c(C(=O)O)cn1c23.C[C@H]1COc2c(N3CCN(C)CC3)c(F)cc3c(=O)c(C(=O)O)cn1c23.O [LEVOFLOXACIN] showed an MIC (Clostridioides difficile [24]) of 64 µg/mL, an MIC (Clostridioides difficile [25]) of 4 µg/mL and an MIC (Clostridioides difficile [26]) of 4 µg/mL. It also gave an MIC (Clostridioides difficile [27]) of 8 µg/mL, an MIC (Clostridioides difficile [28]) of 1 µg/mL and an MIC (Clostridioides difficile [29]) of 1 µg/mL. It also gave an MIC (Clostridioides difficile [30]) of 1 µg/mL, an MIC (Clostridioides difficile [31]) of 64 µg/mL and an MIC (Clostridioides difficile [32]) of 1 µg/mL. For the same compound, the MIC (Clostridioides difficile [33]) was 1 µg/mL, the MIC (Clostridioides difficile [34]) was 1 µg/mL and the MIC (Clostridioides difficile [35]) was 16 µg/mL. The MIC (Clostridioides difficile [36]) was 16 µg/mL, the MIC (Clostridioides difficile [37]) was 2 µg/mL and the MIC (Clostridioides difficile [38]) was 2 µg/mL. It also gave an MIC (Clostridioides difficile [39]) of 16 µg/mL, an MIC (Clostridioides difficile [40]) of 64 µg/mL and an MIC (Clostridioides difficile [41]) of 64 µg/mL. It also gave an MIC (Clostridioides difficile [42]) of 4 µg/mL.
